How the values were obtained:
[1] = Plasma glucose-lowering activity at a dosage of 0.005% in the diet in KKA(y) mice.; type: functional, Mus musculus
In short: (§1)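 KKAy mice (9–13 weeks old), five per group, grouped by blood glucose after 3 d on powdered CE-2 chow. Dietary admixture at 0.001, 0.005 or 0.01% for 4 d, food and water ad libitum. Orbital-vein plasma glucose measured enzymatically and expressed as maximum percent reduction versus control; Dunnett's test.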

[2] = Plasma lipid-lowering activity at a dosage of 0.005% in the diet in KKA(y) mice.; type: functional, Mus musculus
In short: (§2)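 KKAy mice (9–13 weeks old), five per group, on powdered CE-2 diet containing compound at 0.001, 0.005 or 0.01% for 4 d. Plasma triglyceride from orbital-vein blood measured enzymatically and reported as maximum percent reduction from control; Dunnett's test; less than 10% reduction flagged.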

Mus musculus [3] = species on record: Mus musculus; assay: Effective dose for 25% reduction in plasma lipid-lowering activity in KKAy mice; type: functional
In short: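 Male/female not stated; KKAy mice, 9–13 weeks old, fed powdered CE-2 chow 3 d, grouped (five per group) by blood glucose. Compounds given as dietary admixture at three levels (0.01, 0.005 or 0.001% in diet) for 4 d. Orbital-vein plasma triglyceride measured enzymatically as % reduction vs control; dose (mg/kg/d) from food intake and body weight; ED25 by linear regression.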

Rattus norvegicus [4] = species on record: Rattus norvegicus; assay: Effective dose for 25% reduction in plasma glucose-lowering activity in Wistar fatty rats; type: functional
In short: (§3)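 Wistar fatty rats (10–15 weeks old), five per group, allocated by plasma glucose and triglyceride. Oral dosing by stomach tube once daily for 6 d at three doses, suspended in 0.5% methyl cellulose; CE-2 pellets and water ad libitum. Tail-vein plasma glucose measured; ED25 taken from the three-dose response by linear regression.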

[5] = Plasma lipid-lowering activity at a dosage of 0.001% in the diet in KKAy mice; type: functional, Mus musculus; in short: as §2
[6] = Plasma glucose-lowering activity at a dosage of 0.001% in the diet in KKAy mice; type: functional, Mus musculus; in short: as §1
RXR alpha/PPAR gamma = molecular target: T1, RXR alpha/PPAR gamma (Homo sapiens, UniProt P19793+P37231); assay: Transcriptional activation in COS cells expressing PPAR gamma and RXR alpha
T1 sequence (P37231 whole entry): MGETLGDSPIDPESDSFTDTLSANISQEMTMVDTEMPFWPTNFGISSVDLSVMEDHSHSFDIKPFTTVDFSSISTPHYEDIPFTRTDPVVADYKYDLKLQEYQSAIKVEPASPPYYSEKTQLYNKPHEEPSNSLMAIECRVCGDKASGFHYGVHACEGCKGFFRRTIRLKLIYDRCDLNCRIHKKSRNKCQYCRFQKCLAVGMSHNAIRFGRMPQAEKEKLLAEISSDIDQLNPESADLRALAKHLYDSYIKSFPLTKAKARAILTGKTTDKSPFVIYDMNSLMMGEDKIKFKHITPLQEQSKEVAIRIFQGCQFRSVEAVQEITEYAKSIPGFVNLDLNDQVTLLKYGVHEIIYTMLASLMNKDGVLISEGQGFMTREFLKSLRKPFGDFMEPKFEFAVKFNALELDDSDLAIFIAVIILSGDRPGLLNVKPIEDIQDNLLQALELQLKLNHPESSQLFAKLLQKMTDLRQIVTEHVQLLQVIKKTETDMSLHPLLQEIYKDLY
T1 sequence (P19793 whole entry): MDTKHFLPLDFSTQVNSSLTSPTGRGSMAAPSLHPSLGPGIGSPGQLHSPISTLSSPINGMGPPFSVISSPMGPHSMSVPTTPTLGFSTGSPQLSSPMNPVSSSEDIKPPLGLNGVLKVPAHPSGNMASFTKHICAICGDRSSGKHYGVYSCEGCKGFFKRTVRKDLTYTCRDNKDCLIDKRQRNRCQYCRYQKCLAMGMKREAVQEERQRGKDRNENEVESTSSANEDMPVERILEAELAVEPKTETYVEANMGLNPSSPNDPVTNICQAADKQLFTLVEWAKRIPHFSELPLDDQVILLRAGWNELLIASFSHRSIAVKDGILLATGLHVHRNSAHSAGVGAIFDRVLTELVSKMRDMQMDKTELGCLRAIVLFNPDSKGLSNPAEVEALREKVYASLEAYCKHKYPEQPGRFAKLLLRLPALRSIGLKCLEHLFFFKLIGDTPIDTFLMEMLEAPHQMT

Mus musculus [7] = species on record: Mus musculus; assay: Effective dose for 25% reduction in plasma glucose-lowering activity of KKAy mice; type: functional
In short: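 KKAy mice (9–13 weeks old), five per group, allocated by blood glucose after 3 d on powdered CE-2 chow. Compounds given as dietary admix at three levels chosen from first screening, 4 d ad libitum. Orbital-vein plasma glucose assayed enzymatically. Dose in mg/kg/d computed from food intake and body weight; ED25 derived by linear regression.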

Rattus norvegicus [8] = species on record: Rattus norvegicus; assay: Effective dose for 25% reduction in glucose-lowering activity in Wistar fatty rats; type: functional; in short: as §3
[9] = Plasma lipid-lowering activity at a dosage of 0.01% in the diet in KKAy mice; type: functional, Mus musculus; in short: as §2
[10] = Rattus norvegicus, Plasma, read-out: ED25

Compound | Activity [1] | Activity [2] | Activity [5] | Activity [6] | further results
Cc1oc(-c2ccccc2)nc1CCOc1ccc(CCCCCC2OC(=O)NC2=O)cc1 (centres undefined) | 23 | 17 | – | – | –
CC1(COc2ccc(CC3SC(=O)NC3=O)cc2)CCCCC1 (centres undefined) [CIGLITAZONE] | – | – | – | – | ED25 (Mus musculus [3]): 25 mg/kg/day
Cc1oc(-c2ccccc2)nc1COc1ccc(CCCCCC2OC(=O)NC2=O)cc1 (centres undefined) | 45 | 59 | – | – | –
Cc1sc(-c2ccccc2)nc1COc1ccc(CCCC2OC(=O)NC2=O)cc1 (centres undefined) | 43 | 58 | 17 | 15 | ED25 (Rattus norvegicus [4]; [10]): 0.5 mg/kg/day; EC50 (RXR alpha/PPAR gamma): 813 nM
Cc1oc(-c2ccccc2)nc1CCOc1ccc(/C=C/C=C2\SC(=O)NC2=O)cc1 | 13 | 13 | – | – | –
Cc1oc(-c2ccccc2)nc1CCOc1ccc(CCCC2OC(=O)NC2=O)cc1 (centres undefined) | 49 | 41 | 26 | 11 | ED25 (Mus musculus [7]): 2.91 mg/kg/day
Cc1oc(-c2ccccc2)nc1COc1ccc(CCC2OC(=O)NC2=O)cc1 (centres undefined) | 63 | 60 | 13 | 28 | ED25 (Mus musculus [7]): 1.31 mg/kg/day
COc1cc(CCCC2OC(=O)NC2=O)ccc1OCc1nc(-c2ccccc2)oc1C (centres undefined) | 61 | 75 | – | 48 | –
Cc1oc(-c2cc3ccccc3s2)nc1COc1ccc(CCCC2OC(=O)NC2=O)cc1 (centres undefined) | 48 | 62 | 24 | 25 | –
Cc1oc(-c2ccccc2)nc1COc1ccc(CCCCCC2SC(=O)NC2=O)cc1 (centres undefined) | 19 | <10 | – | – | –
Cc1oc(-c2ccc3ccccc3c2)nc1COc1ccc(CCCC2OC(=O)NC2=O)cc1 (centres undefined) | 55 | 72 | 40 | 45 | ED25 (Rattus norvegicus [4]; [10]): 0.178 mg/kg/day; EC50 (RXR alpha/PPAR gamma): 29.3 nM
Cc1oc(-c2ccccc2)nc1CCC(O)c1ccc(CCCC2OC(=O)NC2=O)cc1 (centres undefined) | 23 | 22 | – | – | –
Cc1sc(-c2ccccc2)nc1COc1ccc(CCCC2OC(=O)NC2=O)cc1 (single isomer, unassigned; (-)) | – | – | – | – | ED25 (Rattus norvegicus [8]): 3 mg/kg/day; EC50 (RXR alpha/PPAR gamma): > 1000 nM
Cc1oc(-c2ccccc2)nc1CCOc1ccc(CCC2OC(=O)NC2=O)cc1 (centres undefined) | 56 | 53 | 15 | 18 | ED25 (Mus musculus [7]): 4.83 mg/kg/day
Cc1oc(-c2ccccc2)nc1COc1ccc(CCCCC2OC(=O)NC2=O)cc1 (centres undefined) | 43 | 51 | – | – | –
Cc1oc(-c2ccccc2)nc1CCCOc1ccc(CC2OC(=O)NC2=O)cc1 (centres undefined) | 30 | 25 | – | – | –
Cc1oc(-c2ccccc2)nc1COc1ccc(CCCC2OC(=O)NC2=O)cn1 (centres undefined) | 54 | 82 | 69 | 53 | ED25 (Rattus norvegicus [4]; [10]): 0.048 mg/kg/day; EC50 (RXR alpha/PPAR gamma): 16.5 nM
Cc1oc(-c2ccccc2)nc1COc1cccc(CCCC2OC(=O)NC2=O)c1 (centres undefined) | 32 | – | – | – | Activity [9]: 47

Compound | Activity [1] | Activity [2] | Activity [5] | Activity [6] | further results
Cc1oc(-c2cc3ccccc3o2)nc1COc1ccc(CCCC2OC(=O)NC2=O)cc1 (centres undefined) | 47 | 71 | 12 | 27 | –
Cc1oc(-c2ccco2)nc1COc1ccc(CCCC2OC(=O)NC2=O)cc1 (centres undefined) | 61 | 58 | – | 38 | –
Cc1oc(-c2ccccc2)nc1COc1ccc(CCCCC2SC(=O)NC2=O)cc1 (centres undefined) | 22 | 21 | – | – | –
Cc1oc(-c2ccccc2)nc1COc1ccc(CCCC2OC(=O)NC2=O)cc1 (centres undefined) | 61 | 83 | 55 | 53 | ED25 (Rattus norvegicus [4]; [10]): 0.078 mg/kg/day; ED25 (Mus musculus [7]): 0.402 mg/kg/day; EC50 (RXR alpha/PPAR gamma): 119 nM
Cc1oc(-c2ccccc2)nc1COc1ccccc1CCCC1OC(=O)NC1=O (centres undefined) | 11 | – | – | – | Activity [9]: 33
Cc1oc(-c2ccccc2)nc1COc1ccc(CCCC2SC(=O)NC2=O)cc1 (centres undefined) | 48 | 37 | <10 | <10 | –
Cc1oc(-c2ccccc2)nc1COc1ccc(CCC2SC(=O)NC2=O)cc1 (centres undefined) | 24 | 15 | – | – | –
Cc1oc(-c2ccccc2)nc1COc1ccc(/C=C/C=C2/OC(=O)NC2=O)cc1 | 23 | 29 | – | – | –
Cc1oc(-c2ccccc2)nc1CCOc1ccc(CCC2SC(=O)NC2=O)cc1 (centres undefined) | 14 | 32 | – | – | –
COc1cc(CCCC2OC(=O)NC2=O)ccc1OCc1nc(-c2ccco2)oc1C (stereo in doubt; (+)-64) | – | – | 32 | 45 | ED25 (Rattus norvegicus [4]): 0.05 mg/kg/day; EC50 (RXR alpha/PPAR gamma): 8.87 nM
Cc1oc(-c2cccc3ccccc23)nc1COc1ccc(CCCC2OC(=O)NC2=O)cc1 (centres undefined) | 23 | – | – | – | –
COc1cc(CCCC2SC(=O)NC2=O)ccc1OCc1nc(-c2ccccc2)oc1C (centres undefined) | 54 | 58 | 24 | 12 | ED25 (Mus musculus [7]): 3.17 mg/kg/day
Cc1oc(-c2ccccc2)nc1CCOc1ccc(CCCCC2OC(=O)NC2=O)cc1 (centres undefined) | 27 | 27 | – | – | –
COc1cc(CCCC2OC(=O)NC2=O)ccc1OCc1nc(-c2ccco2)oc1C (single isomer, unassigned; (-)) | <10 | – | < 10 | – | ED25 (Rattus norvegicus [4]): 0.362 mg/kg/day; EC50 (RXR alpha/PPAR gamma): 35.4 nM
Cc1oc(-c2ccccc2)nc1CCCc1ccc(CCCC2OC(=O)NC2=O)cc1 (centres undefined) | 22 | 19 | – | – | –
COc1cc(CCCC2OC(=O)NC2=O)ccc1OCc1nc(-c2ccco2)oc1C (stereo in doubt; 64) | 58 | 74 | < 10 | 39 | ED25 (Rattus norvegicus [4]): 0.069 mg/kg/day; EC50 (RXR alpha/PPAR gamma): 24.1 nM
O=C1NC(=O)C(CCCc2ccc(OCc3coc(-c4ccccc4)n3)cc2)O1 (centres undefined) | 44 | – | – | – | –
Cc1oc(-c2ccccc2)nc1CCC(=O)c1ccc(CCCC2OC(=O)NC2=O)cc1 (centres undefined) | 32 | 17 | – | – | –
